In brackets after ≈: the same amount, converted by molar mass.
How the values were obtained:
Format in all cases: functional
Klebsiella pneumoniae = assay: Minimum inhibitory activity towards Klebsiella pneumoniae ATCC 10031
Method in brief: (§1)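 Broth microdilution in Mueller-Hinton broth, inoculum 5 × 10^5 CFU/mL. MIC taken as the lowest antibiotic concentration preventing growth, judged by absence of turbidity after 24 h at 37 °C.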

Enterococcus faecalis = assay: Minimum inhibitory activity towards Enterococcus faecalis ATCC 29212; method in brief: as §1
[1] = Minimum inhibitory activity towards Bacillus subtilis ATCC 33608; method in brief: as §1
Staphylococcus aureus = assay: Minimum inhibitory activity towards Staphylococcus aureus ATCC 25923; method in brief: as §1

Molecule `CC(=O)OCC1=C(C(=O)O)N2C(=O)[C@@H](NC(=O)[C@@H](Cc3ccccc3)NNC(=O)OCc3ccccc3[N+](=O)[O-])C2SC1` (some centres undefined) has an MIC (Klebsiella pneumoniae) of 32 µg/mL (≈ 52.2 µM), an MIC (Enterococcus faecalis) of over 32 µg/mL and an MIC [1] of 2 µg/mL (≈ 3.26 µM). The MIC (Staphylococcus aureus) was 1 µg/mL (≈ 1.63 µM).
